Measured values from publication PMC5482095 (Molecular Medicine Reports, 2017).
≈ marks a conversion by molar mass, not a printed value.

Experiments:
mES-D3 cells = test: MTT cytotoxicity assay, embryonic stem cells; assay type: cell-based, murine; conditions: Mus musculus, Embryonic stem cell, 240 h, read-out: IC50 ES
BALB/c 3T3 cells = test: MTT cytotoxicity assay, 3T3 fibroblasts; assay type: cell-based, murine; conditions: for IC50: Mus musculus, BALB/c3T3, 240 h, read-out: IC50 3T3
[1] = system: mES-D3 cells and BALB/c-3T3 cells; test: Classification of embryotoxicity by the ECVAM prediction model; design: species or system murine; conditions: prediction model from mean IC50 3T3, IC50 ES and ID50
Method in brief: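 Class (non-, weak or strong embryotoxic) comes from the ECVAM linear discriminant prediction model using mean IC50 3T3, IC50 ES and ID50. ID50 setup: 1,000 mES cells per 20 µl hanging drop without LIF for 3 days, then suspension for 2 days, then 100 EBs/well on 0.1% gelatin for 5 days. Compound is present from day 0. On day 10, α/β-MHC expression is measured by RT-PCR against GAPDH, giving the 50%-suppression concentration (mean of three repeats).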

[2] = cited from earlier work
mice = conditions: cited from earlier work
[3] = system: mouse preimplantation embryos; conditions: in vivo; cited from earlier work
[4] = toxicological studies; cited from earlier work

Molecule	IC50 (mES-D3 cells)	IC50 (BALB/c 3T3 cells)	Classification of the embryotoxicity [1]	Classification of the embryotoxicity according to the PM (in words) [1]	Known in vivo embryotoxic potential [2]	Oral lethal dose (mice)	Influence on development of preimplantation embryos [3]	IC50 3T3 (BALB/c 3T3 cells; BALB/c 3T3 cells, 10 days of culture, MTT, mean ± standard error of the mean of three experiments)	Toxicity in vivo [4]
O=c1[nH]cc(F)c(=O)[nH]1 [5-fluorouracil, reference compound]	0.08 ± 0.016 µg/mL (≈ 0.615 µM)	0.244 ± 0.051 µg/mL (≈ 1.88 µM)	Strong	strong embryotoxicity	strong embryotoxicity	–	–	–	–
CC(C)c1cc2c(c(O)c1O)[C@@]1(C(=O)O)CCCC(C)(C)[C@@H]1CC2 [Carnosic acid]	5.77 ± 1.3 µg/mL (≈ 17.4 µM)	26.3 ± 3.86 µg/mL (≈ 79.1 µM)	Weak	weak embryotoxicity	–	7,100 mg/kg of body weight	–	–	–
CCCCCCCCOC(=O)c1ccccc1C(=O)OCCCCCCCC [Dioctyl phthalate, dioctyl phthalate]	124 ± 24.9 µg/mL (≈ 316 µM)	213 ± 28.2 µg/mL (≈ 547 µM)	Weak	weak embryotoxicity	–	–	–	–	–
C=CCc1ccc(O)c(OC)c1 [Eugenol, eugenol]	1.93 ± 0.329 µg/mL (≈ 11.7 µM)	9.44 ± 2.85 µg/mL (≈ 57.5 µM)	Strong	strong embryotoxicity	–	–	may induce a significantly increased rate of cell death and affect the development of embryo	–	–
CC1(C)S[C@@H]2[C@H](NC(=O)Cc3ccccc3)C(=O)N2[C@H]1C(=O)O [Penicillin G, penicillin G, reference compound]	1570 ± 152 µg/mL (≈ 4690 µM)	1160 ± 69.1 µg/mL (≈ 3470 µM)	None	non-embryotoxicity	–	–	–	–	–
procyanidin	–	–	None	non-embryotoxicity	–	–	–	12.100 ± 1.828 µg/mL	nontoxic and does not cause any detrimental effects in vivo
